≈ marks a conversion by molar mass, not a printed value.
System: Mycobacterium tuberculosis
Assay: Antimycobacterial activity against isoniazid/rifampicin/ethambutol-resistant Mycobacterium tuberculosis clinical isolate after 4 days by Alamar blue assay
Format: functional
Details: 96 h
Summary of the method: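 Microplate Alamar blue assay against M. tuberculosis H37Rv (sensitive to isoniazid, rifampicin and ethambutol) and a clinical isolate resistant to all three drugs. Compounds were tested at 256, 128, 64, 32, 16, 8, 4, 2 and 1 µg/mL. Isoniazid, rifampicin, ethambutol and ofloxacin controls were run under the same conditions. MIC is given in µg/mL and converted to µM.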

SMILES	MIC [µM]
NNC(=O)c1ccncc1 [ISONIAZID]	58.3 (≈ 8 µg/mL)
O=C(/C=C/c1ccc(F)cc1)N[C@H](CO)Cc1ccccc1	53.4 (≈ 16 µg/mL)
C(=C\c1cccs1)/C1=N[C@@H](Cc2ccccc2)CO1	7.4 (≈ 1.99 µg/mL)
O=C(/C=C/c1ccccc1)N[C@H](CO)Cc1ccccc1	56.8 (≈ 16 µg/mL)
CC[C@@H](CO)NCCN[C@@H](CC)CO [ETHAMBUTOL]	> 1250
COc1ccc(/C=C/C2=N[C@@H](Cc3ccccc3)CO2)cc1	6.8 (≈ 1.99 µg/mL)
Clc1ccc(/C=C/C2=N[C@@H](Cc3ccccc3)CO2)cc1	26.9 (≈ 8.01 µg/mL)
CC1COc2c(N3CCN(C)CC3)c(F)cc3c(=O)c(C(=O)O)cn1c23 (stereo unspecified) [OFLOXACIN]	5.5 (≈ 1.99 µg/mL)
COc1ccc(/C=C/C(=O)N[C@H](CO)Cc2ccccc2)cc1	51.3 (≈ 16 µg/mL)
O=C(/C=C/c1ccc(Cl)cc1)N[C@H](CO)Cc1ccccc1	50.6 (≈ 16 µg/mL)
O=C(/C=C/c1cccs1)N[C@H](CO)Cc1ccccc1	55.6 (≈ 16 µg/mL)
Fc1ccc(/C=C/C2=N[C@@H](Cc3ccccc3)CO2)cc1	56.9 (≈ 16 µg/mL)
O=C(/C=C/c1ccc(OCc2ccccc2)cc1)N[C@H](CO)Cc1ccccc1	41.2 (≈ 16 µg/mL)
C(=C\c1ccccc1)/C1=N[C@@H](Cc2ccccc2)CO1	30.4 (≈ 8.01 µg/mL)
CO[C@H]1/C=C/O[C@@]2(C)Oc3c(C)c(O)c4c(O)c(c(/C=N/N5CCN(C)CC5)c(O)c4c3C2=O)NC(=O)/C(C)=C\C=C\[C@H](C)[C@H](O)[C@@H](C)[C@@H](O)[C@@H](C)[C@H](OC(C)=O)[C@@H]1C [RIFAMPIN]	19.4 (≈ 16 µg/mL)
C(=C\c1ccc(OCc2ccccc2)cc1)/C1=N[C@@H](Cc2ccccc2)CO1	21.6 (≈ 7.98 µg/mL)
